Experimental data as given in ChEMBL document CHEMBL4811266 (Bioorg Med Chem Lett, 2021).
Numbered stars: 1 amine (or outer) side, 2 acyl side, 3 side chain; on linkers, the order of the positions; unused ones are H or OH. Square brackets hold non-standard residues; d marks the D form. Peptide text beside a SMILES is read from it. X1 = O=C([C@@H]1Cc2cc(O)ccc2CN1[*:1])[*:2]; Tic(7-OH) = O=C(O)[C@@H]1Cc2ccc(O)cc2CN1

What was measured:
[1] = Stability of compound in human plasma assessed as parent compound remaining incubated for 24 hrs by LC-MS/MS analysis; format: ADME, cell-free; settings: read-out: Stabilty
Procedure, shortened: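 Peptides were incubated in human plasma and sampled at different time intervals up to 24 h. Remaining concentration was monitored by LC-MS using selected abundant transitions and expressed relative to the initial concentration.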

Homo sapiens = species: Homo sapiens; test: Selectivity index, ratio of IC50 for displacement of [125-I]-[Sar1, Ile8] from recombinant human AT1R transfected in human HEK293 cells to IC50 for displacement of [125-I]-[Sar1, Ile8] from recombinant human AT2R transfected in human HEK293 cells
[2] = biological target: T1, Type-2 angiotensin II receptor (Homo sapiens, UniProt P50052); test: Displacement of [125-I]-[Sar1, Ile8] from recombinant human AT2R transfected in human HEK293 cells incubated for 2 hrs by liquid scintillation counter analysis; format: cell-based
T1 sequence (P50052 whole entry): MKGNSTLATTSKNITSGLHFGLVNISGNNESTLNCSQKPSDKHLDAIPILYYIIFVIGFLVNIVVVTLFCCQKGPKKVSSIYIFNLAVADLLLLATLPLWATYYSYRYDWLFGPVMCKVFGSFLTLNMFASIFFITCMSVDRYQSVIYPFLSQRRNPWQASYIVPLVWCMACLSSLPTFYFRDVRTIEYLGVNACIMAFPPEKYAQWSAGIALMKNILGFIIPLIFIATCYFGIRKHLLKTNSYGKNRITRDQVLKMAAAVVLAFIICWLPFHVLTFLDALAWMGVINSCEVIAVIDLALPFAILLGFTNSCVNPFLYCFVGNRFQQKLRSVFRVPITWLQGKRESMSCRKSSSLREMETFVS

[3] = biological target: T2, Type-1 angiotensin II receptor (Homo sapiens, UniProt P30556); test: Displacement of [125-I]-[Sar1, Ile8] from recombinant human AT1R transfected in human HEK293 cells incubated for 2 hrs by liquid scintillation counter analysis; format: cell-based
T2 sequence (P30556 whole entry): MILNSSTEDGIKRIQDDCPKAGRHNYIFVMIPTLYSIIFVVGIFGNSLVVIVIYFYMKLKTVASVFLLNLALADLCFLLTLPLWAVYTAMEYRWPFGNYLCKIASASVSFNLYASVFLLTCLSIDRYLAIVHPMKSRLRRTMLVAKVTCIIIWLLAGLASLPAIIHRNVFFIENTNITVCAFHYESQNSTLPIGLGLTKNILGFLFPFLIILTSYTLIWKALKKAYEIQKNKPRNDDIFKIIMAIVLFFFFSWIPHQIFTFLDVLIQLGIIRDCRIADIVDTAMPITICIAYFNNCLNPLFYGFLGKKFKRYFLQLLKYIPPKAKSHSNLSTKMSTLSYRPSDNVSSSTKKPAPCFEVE

Compound | remaining at 24 h [1] [%] | Ratio IC50 (Homo sapiens) | IC50 [2] [nM] | IC50 [3] [nM]
CC[C@H](C)[C@H](NC(=O)[C@H](Cc1ccc(O)cc1)NC(=O)[C@@H](NC(=O)[C@H](CCCNC(=N)N)NC(=O)[C@@H](N)CC(=O)O)C(C)C)C(=O)N1Cc2ccc(O)cc2C[C@H]1C(=O)N1CCC[C@H]1C(=O)N[C@@H](Cc1ccccc1)C(=O)O (H-DRVYI[X1]PF-OH) | > 50 | 2.9 | 59.3 | 174
CC[C@H](C)[C@H](NC(=O)[C@H](Cc1ccc(O)cc1)NC(=O)[C@@H](NC(=O)[C@@H](N)CCCNC(=N)N)C(C)C)C(=O)N[C@H]1Cc2c([nH]c3ccccc23)CN(CC(=O)N[C@@H](Cc2ccccc2)C(=O)O)C1=O | 70 | > 94 | 107 | > 10000
CC[C@H](C)[C@H](NC(=O)[C@H](Cc1ccc(O)cc1)NC(=O)[C@@H](NC(=O)[C@H](CCCNC(=N)N)NC(=O)[C@@H](N)CC(=O)O)C(C)C)C(=O)N1Cc2cc(O)ccc2C[C@H]1C(=O)N1CCC[C@H]1C(=O)N[C@@H](Cc1ccccc1)C(=O)O (H-DRVYI[Tic(7-OH)]PF-OH) | > 90 | > 112 | 89.2 | > 10000
CC[C@H](C)[C@H](NC(=O)[C@H](Cc1ccc(O)cc1)NC(=O)[C@@H](NC(=O)[C@H](CCCNC(=N)N)NC(=O)[C@@H](N)CC(=O)O)C(C)C)C(=O)N[C@H]1Cc2c([nH]c3ccccc23)CN(CC(=O)N[C@@H](Cc2ccccc2)C(=O)O)C1=O | > 50 | > 219 | 45.7 | > 10000
CC[C@H](C)[C@H](NC(=O)[C@H](Cc1ccc(O)cc1)NC(=O)[C@@H](NC(=O)[C@@H](N)CCCNC(=N)N)C(C)C)C(=O)N1Cc2cc(O)ccc2C[C@H]1C(=O)N1CCC[C@H]1C(=O)N[C@@H](Cc1ccccc1)C(=O)O (H-RVYI[Tic(7-OH)]PF-OH) | > 70 | 1.1 | 119 | 134
CC[C@H](C)[C@H](NC(=O)[C@H](Cc1ccc(O)cc1)NC(=O)[C@@H](NC(=O)[C@@H](N)CCCNC(=N)N)C(C)C)C(=O)N1Cc2ccc(O)cc2C[C@H]1C(=O)N1CCC[C@H]1C(=O)N[C@@H](Cc1ccccc1)C(=O)O (H-RVYI[X1]PF-OH) | > 50 | 6.4 | 315 | 2010
H-DRVYIYPF-OH | > 50 | 18000 |  | 72600
